Test results published in ChEMBL document CHEMBL1143259, “Synthesis and antiplasmodial activity of new 4-aryl-2-trichloromethylquinazolines” (Bioorg Med Chem Lett, 2008).

How the values were obtained:
HepG2 = test: Cytotoxicity against human HepG2 cells by MTT assay; format: cell-based
Method in brief: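 HepG2 cells were seeded at 5 × 10³ cells/well in RPMI and pre-incubated for 24 h. Compound was added at various concentrations and incubated for 72 h. MTT (5 mg/mL in PBS) was then added in serum-free medium for 2 h at 37 °C in 6% CO₂. Formazan was dissolved in DMSO and A570 read against a 630 nm reference. Viability was expressed as % of untreated control, and the 50% cytotoxic concentration taken from the dose–response curve. Values are the mean of three independent experiments.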

[1] = (§1) Cytotoxicity against human THP1 cells by MTT assay; format: cell-based, THP-1; conditions: human, THP-1 cells; read-out: LC50 (the source's name)
Method in brief: (§2)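 Cells seeded at 5 × 10³/well in RPMI and pre-incubated 24 h, then exposed to a range of compound concentrations for 72 h. MTT was added in serum-free medium for 2 h at 37 °C, and the formazan was dissolved in DMSO. Absorbance was read at 570 nm against a 630 nm reference. Viability was taken as % of untreated control, and IC50 came from the dose–response curve (mean of three independent experiments).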

THP-1 = test: as §1; format: cell-based; conditions: Homo sapiens, THP-1; method in brief: as §2
[2] = Selectivity index, ratio of IC50 for human HepG2 cells to IC50 for Plasmodium falciparum W2; format: functional
Method in brief: (§3)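 SI = human-cell IC50 divided by P. falciparum W2 IC50. Each IC50 is the mean of three independent experiments.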

[3] = Selectivity index, ratio of IC50 for human THP1 cells to IC50 for Plasmodium falciparum W2; format: functional, THP-1; method in brief: as §3
Plasmodium falciparum [4] = test: Antiplasmodial activity against chloroquinone-sensitive Plasmodium falciparum 3D7; format: functional, organism-based
Plasmodium falciparum [5] = test: Antiplasmodial activity against chloroquinone-resistant Plasmodium falciparum W2; format: functional, organism-based

Work on `Clc1nc(C(Cl)(Cl)Cl)nc2ccccc12` yielded an IC50 (HepG2) greater than 125 µM, a CC50 [1] greater than 500 µM and an IC50 (THP-1) greater than 500 µM. The “Ratio IC50” value [2] was greater than 2.3, the “Ratio IC50” value [3] was greater than 9.2 and the IC50 (Plasmodium falciparum [4]) was 73.2 µM. For the same compound, the IC50 (Plasmodium falciparum [5]) was 54.5 µM.

Work on `ClC(Cl)(Cl)c1nc(-c2ccco2)c2ccccc2n1` yielded an IC50 (HepG2) greater than 125 µM, a CC50 [1] greater than 500 µM and an IC50 (THP-1) of 61.6 µM. For the same compound, the “Ratio IC50” value [2] was greater than 6.2, the “Ratio IC50” value [3] was 3.1 and the IC50 (Plasmodium falciparum [4]) was 30 µM. For the same compound, the IC50 (Plasmodium falciparum [5]) was 20.2 µM.

`CCN(CC)CCCC(C)Nc1ccnc2cc(Cl)ccc12` (centres undefined) [CHLOROQUINE] showed an IC50 (HepG2) of 30 µM.

Compound `ClC(Cl)(Cl)c1nc(-c2ccccc2)c2ccccc2n1` has an IC50 (HepG2) greater than 125 µM, a CC50 [1] greater than 500 µM and an IC50 (THP-1) of 125 µM. The “Ratio IC50” value [2] was greater than 15.6, the “Ratio IC50” value [3] was 15.6 and the IC50 (Plasmodium falciparum [4]) was 20.4 µM. The IC50 (Plasmodium falciparum [5]) was 8 µM.

Work on `Clc1ccc(-c2nc(C(Cl)(Cl)Cl)nc3ccccc23)cc1` yielded an IC50 (HepG2) greater than 125 µM, a CC50 [1] greater than 500 µM and an IC50 (THP-1) of 73.2 µM. For the same compound, the “Ratio IC50” value [2] was greater than 26.6, the “Ratio IC50” value [3] was 15.6 and the IC50 (Plasmodium falciparum [4]) was 2.2 µM. It also gave an IC50 (Plasmodium falciparum [5]) of 4.7 µM.

For `COc1cc(-c2nc(C(Cl)(Cl)Cl)nc3ccccc23)cc(OC)c1OC`, the IC50 (HepG2) was greater than 125 µM, the CC50 [1] was greater than 250 µM and the IC50 (THP-1) was greater than 250 µM. The “Ratio IC50” value [2] was greater than 4.3, the “Ratio IC50” value [3] was greater than 8.7 and the IC50 (Plasmodium falciparum [4]) was 23.3 µM. For the same compound, the IC50 (Plasmodium falciparum [5]) was 28.9 µM.

With `COc1ccc(-c2nc(C(Cl)(Cl)Cl)nc3ccccc23)cc1` the IC50 (HepG2) was 125 µM, the CC50 [1] was greater than 250 µM and the IC50 (THP-1) was 250 µM. The “Ratio IC50” value [2] was 11.5, the “Ratio IC50” value [3] was 22.9 and the IC50 (Plasmodium falciparum [4]) was 25 µM. It also gave an IC50 (Plasmodium falciparum [5]) of 10.9 µM.

Compound `Cc1ccc(-c2nc(C(Cl)(Cl)Cl)nc3ccccc23)s1` has an IC50 (HepG2) of 25 µM, a CC50 [1] of 125 µM and an IC50 (THP-1) of 50 µM. For the same compound, the “Ratio IC50” value [2] was 2.9, the “Ratio IC50” value [3] was 5.7 and the IC50 (Plasmodium falciparum [4]) was 24 µM. It also gave an IC50 (Plasmodium falciparum [5]) of 8.7 µM.

In the case of `C/N=C(\NC)c1nc(-c2ccccc2)c2ccccc2n1.Cl`, the IC50 (HepG2) is reported as greater than 125 µM, the CC50 [1] is reported as greater than 500 µM and the IC50 (THP-1) is reported as greater than 500 µM. For the same compound, the Ratio IC50 [2] was less than 1.25, the “Ratio IC50” value [3] was 5 and the IC50 (Plasmodium falciparum [4]) was greater than 100 µM. The IC50 (Plasmodium falciparum [5]) was greater than 100 µM.

For `Cc1nc(-c2ccccc2)c2ccccc2n1`, the IC50 (HepG2) was greater than 125 µM, the CC50 [1] was greater than 500 µM and the IC50 (THP-1) was 125 µM. The “Ratio IC50” value [2] was greater than 2, the “Ratio IC50” value [3] was 2 and the IC50 (Plasmodium falciparum [4]) was greater than 125 µM. It also gave an IC50 (Plasmodium falciparum [5]) of 62.4 µM.

Work on `ClC(Cl)(Cl)c1nc(-c2ccc3ccccc3c2)c2ccccc2n1` yielded an IC50 (HepG2) greater than 125 µM, a CC50 [1] greater than 500 µM and an IC50 (THP-1) greater than 500 µM. The “Ratio IC50” value [2] was greater than 15.4, the “Ratio IC50” value [3] was greater than 61.7 and the IC50 (Plasmodium falciparum [4]) was 23.3 µM. For the same compound, the IC50 (Plasmodium falciparum [5]) was 8.1 µM.

`COc1cccc2c1C(=O)c1c(O)c3c(c(O)c1C2=O)C[C@@](O)(C(=O)CO)C[C@@H]3O[C@H]1C[C@H](N)[C@H](O)[C@H](C)O1` [DOXORUBICIN] showed an IC50 (HepG2) of 0.2 µM, a CC50 [1] of 2.5 µM and an IC50 (THP-1) of 0.05 µM.

With `Fc1ccc(-c2nc(C(Cl)(Cl)Cl)nc3ccccc23)cc1` the IC50 (HepG2) was greater than 125 µM, the CC50 [1] was 500 µM and the IC50 (THP-1) was 125 µM. For the same compound, the “Ratio IC50” value [2] was greater than 50, the “Ratio IC50” value [3] was 50 and the IC50 (Plasmodium falciparum [4]) was 3 µM. For the same compound, the IC50 (Plasmodium falciparum [5]) was 2.5 µM.

`FC(F)(F)c1cccc(-c2nc(C(Cl)(Cl)Cl)nc3ccccc23)c1` gave an IC50 (HepG2) greater than 125 µM, a CC50 [1] greater than 500 µM and an IC50 (THP-1) of 78.6 µM. The “Ratio IC50” value [2] was greater than 3.1, the “Ratio IC50” value [3] was 1.9 and the IC50 (Plasmodium falciparum [4]) was 36.6 µM. For the same compound, the IC50 (Plasmodium falciparum [5]) was 40.4 µM.

Work on `C[C@H]1c2cccc(O)c2C(=O)C2=C(O)[C@]3(O)C(=O)C(C(N)=O)=C(O)[C@@H](N(C)C)[C@@H]3[C@@H](O)[C@@H]21` [DOXYCYCLINE] yielded an IC50 (Plasmodium falciparum [5]) of 9 µM.
